Results gathered from unrelated publications.
Protocols differ between the studies behind these lines.
Target: Tyrosine-protein kinase SYK (SYK, Homo sapiens, UniProt P43405)

The inhibition of COc1cc2ncnc(Nc3ccc(Oc4ccccc4)c(C)c3C)c2cc1OC is reported as 4% (enzyme activity; inhibitor; 1 µM).
For O=C(Nc1cnn(-c2csc(C(=O)NC3COC3)c2)c1)Nc1ccccc1Cl, the remaining activity was 101% (enzyme activity; inhibitor; 5 µM).
CN(c1ncccc1CNc1nc(Nc2ccc3c(c2)CC(=O)N3)ncc1C(F)(F)F)S(C)(=O)=O gave an inhibition of 91.7% (enzyme activity; inhibitor; 1 µM).
CC/C(=N\NC(=O)NCc1cccc(O)c1)c1ccc(O)c(C)c1O has an inhibition of 3.3% (enzyme activity; inhibitor; 0.1 µM).
O=C1Nc2ccc(Cl)cc2C1=Cc1cc(Cl)c(O)c(Cl)c1 has a remaining signal of 93.3% (cell-free assay; 0.5 µM).
The remaining activity of FC(F)c1nc2ccccc2n1-c1nc(N2CCOCC2)nc(N2CCOCC2)n1 is reported as 85% (enzyme activity; inhibitor; 10 µM).
For C[C@H](c1ccnc(Nc2nc3ccc(-c4cc(N(C)C)ncn4)cc3[nH]2)c1)N1CCN(C(=O)CC(F)(F)F)CC1, the remaining binding was 31% (binding; competition with immobilised ligand; 0.1 µM).
With Nc1nc(Nc2ccccc2)sc1C(=O)c1c(F)cccc1F the remaining activity was 37% (enzyme activity; inhibitor; 10 µM).
With Nc1cnc(N2CCc3cc(S(=O)(=O)Nc4c(F)cc(Cl)cc4F)cc(N4CCCC4=O)c32)nc1 the remaining binding was 100% (cell-free assay; competition with immobilised ligand; 1 µM).
Cc1ccc(Nc2nccc(N(C)c3ccc4c(C)n(C)nc4c3)n2)cc1S(N)(=O)=O has an inhibition of 21% (enzyme activity; inhibitor; 0.3 µM).
CS(=O)(=O)NCC[C@H](NC(=O)c1cncc2c1cnn2-c1ccc(F)cc1)c1ccnc(S(C)(=O)=O)c1 gave a remaining binding of 100% (cell-free assay; competition with immobilised ligand; 1 µM).
For Cc1cnc(NC2CCOCC2)nc1-n1cnc(C(=O)NC(CN)c2cc(F)cc(Cl)c2)c1 (stereo not shown), the remaining activity was 94% (enzyme activity; inhibitor; radiometric; 1 µM).
With CC(C)(C)c1nc2c(s1)c1nc(N)ncc1c1ccc(NS(=O)(=O)c3c(F)cccc3F)c(F)c12 the remaining activity was 95% (enzyme activity; inhibitor; radiometric; 1 µM).
With Cn1nc(C(=O)NCc2ccc(C(=O)O)cc2)cc1-c1ccc2[nH]ccc2c1 the remaining binding was 81% (cell-free assay; competition with immobilised ligand; 0.1 µM).
FC(F)(F)Oc1cccc(-c2cnc3ccc(-c4ccncc4)nn23)c1 has an activity vs control of 72% (enzyme activity; inhibitor; radiometric; 1 µM).
O=C(N1CCS(=O)(=O)CC1)N1C[C@H](c2ccc(OC(F)(F)F)cc2)C[C@H](c2nc(C3CC3)no2)C1 gave a remaining binding of 100% (cell-free assay; competition with immobilised ligand; 1 µM).
The remaining signal of O=C1NC(=O)c2cc(Nc3ccc(F)cc3)c(Nc3ccc(F)cc3)cc21 is reported as 98.8% (cell-free assay; 0.5 µM).
The inhibition of CNC(=O)c1cc(Oc2ccc(NC(=O)Nc3ccc(Cl)c(C(F)(F)F)c3)cc2)ccn1 is reported as 3% (enzyme activity; inhibitor; 0.3 µM).
The remaining signal of COc1ccc(COc2ccc(Cc3cnc(N)nc3N)cc2OC)cc1 is reported as 89% (cell-free assay; 0.5 µM).
C=CC(=O)Nc1cc(Nc2nccc(Nc3cc(Cl)c(F)cc3C(C)(C)O)n2)c(OC)cc1N1CC[C@@H](N(C)C)C1 has an inhibition of 14% (enzyme activity; inhibitor; 1 µM).
The remaining binding of Cc1c(NC(=O)c2cc(C(N)=O)nc3cc(F)ccc23)c(C(F)(F)F)nn1Cc1ccc(C#N)cc1 is reported as 95% (cell-free assay; competition with immobilised ligand; 1 µM).
Nc1nc(NC2CCCCC2)sc1C(=O)c1ccccc1 has a remaining activity of 91% (enzyme activity; inhibitor; 10 µM).
c1nc2c(Nc3ccc4c(c3)OCCO4)nc(Nc3ccc4c(c3)OCCO4)nc2[nH]1 gave an activity vs control of 2% (enzyme activity; inhibitor; 10 µM).
COc1cc(Nc2cnc(C#N)c(O[C@H](C)CN(C)C)n2)ncc1-c1cnn(C)c1 gave a remaining activity of 63% (enzyme activity; inhibitor; radiometric; 10 µM).
O=C(CSc1nc2nccnc2c(=O)n1CCc1ccccc1)Nc1nccs1 gave an inhibition of 7% (enzyme activity; inhibitor; 10 µM).
With Cc1ccc(C(=O)Nc2ccc(CN3CCN(C)CC3)c(C(F)(F)F)c2)cc1C#Cc1cnc2cccnn12 the remaining activity was 99% (enzyme activity; inhibitor; 23.5 nM).
With Cc1cc(NC(=O)c2cccc3cc(-c4cccc5[nH]nc(N)c45)ccc23)ccc1F the activity vs control was 109% (enzyme activity; inhibitor; 0.1 µM).
CN(c1ccnc(CNc2nc(Nc3ccc4c(c3)CC(=O)N4)ncc2C(F)(F)F)n1)S(C)(=O)=O has a remaining binding of 5.7% (cell-free assay; competition with immobilised ligand; 1 µM).
The inhibition of CN1CC(Oc2cnc(C#N)cc2-c2ccn3nc(NC(=O)C4CC4)cc3c2)C1 is reported as 1% (enzyme activity; inhibitor; 1 µM).
The remaining binding of Cc1nc(Cc2cccc(C(F)(F)F)c2)sc1-c1ccc(C(N)=O)nc1 is reported as 100% (cell-free assay; competition with immobilised ligand; 1 µM).
CN(C)C1CCN(CC#Cc2nn(C3CCCC3)c3nc(NCc4ccccc4)ncc23)C1 (stereo not shown) gave an inhibition of -1% (enzyme activity; inhibitor; FRET; 10 µM).
